In the library only some 3.3% were active in any assay of this set; here they are far more common.
SENP1 FRET inh = human SENP1 catalytic domain inhibitors, primary screen, biochemical, FRET, uHTS. Sentrin-specific protease 1 (Homo sapiens), Q9P0U3. recombinant SENP1 catalytic domain, CyPet-SUMO1-YPet FRET cleavage. inhibition, % at 10 µM. 360,000 tested, 0.21% active. AID 624204, 2012;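 active = inhibition at least 30% at 10 µM, raw YFP signal under a set limit, fluorescence ratio 0.5 to 1.5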;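 note: 0% = enzyme with DMSO and 100% = no enzyme wells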
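Controls: no-enzyme wells low, DMSO-plus-enzyme wells high control. Test system: human recombinant His6-tagged SENP1 catalytic domain enzyme. Reagent: SFCypet-SUMO1-SFYpet FRET protein substrate, 25 nM final. Doses: one dose per compound, 10 µM, 0.5% DMSO. Detection: FRET, CFP and YFP emission. Timing: 50 min reaction at room temperature.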
SENP8 block-1 = human SENP8 protease inhibitors, primary screen, biochemical, fluorescence, Nedd8 protein substrate, uHTS; inhibition, % at 20 µM; 360,000 tested, 0.64% active; recombinant SENP8; Sentrin-specific protease 8 (Homo sapiens), Q96LD8; in the data active = inhibition mostly above about 40%, no sharp cut-off; inactive = mostly below about 27%
SENP6 block = SENP6 protease inhibitors, primary screen, biochemical, luminescence, uHTS | Sentrin-specific protease 6 (Homo sapiens), Q9GZR1 | Recombinant SENP6 catalytic domain, aminoluciferin luminescence | inhibition, % at 10 µM | 330,000 tested, 1.8% active | AID 2599, 2010;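 active = inhibition above about 50% at the single tested dose, limit read from the data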;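 note: plate controls were DMSO wells with enzyme for no effect and DMSO wells lacking enzyme for full effect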
NRP1-CendR mod = modulators of CendR peptide binding to NRP-1, primary screen, biochemical, fluorescence polarization, uHTS | 360,000 tested, 0.85% active | Neuropilin-1 (Homo sapiens), O14786 | AID 602438, 2012 | inhibition, % at 25 µM | FAM-RPARPAR peptide binding to NRP-1;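 active = inhibition or corrected inhibition above about 18%, plus a signal ratio from 0.5 to 1.5, limit read from the data, passing the limit was not always enough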
Target sequence (O14786 whole entry, looked up): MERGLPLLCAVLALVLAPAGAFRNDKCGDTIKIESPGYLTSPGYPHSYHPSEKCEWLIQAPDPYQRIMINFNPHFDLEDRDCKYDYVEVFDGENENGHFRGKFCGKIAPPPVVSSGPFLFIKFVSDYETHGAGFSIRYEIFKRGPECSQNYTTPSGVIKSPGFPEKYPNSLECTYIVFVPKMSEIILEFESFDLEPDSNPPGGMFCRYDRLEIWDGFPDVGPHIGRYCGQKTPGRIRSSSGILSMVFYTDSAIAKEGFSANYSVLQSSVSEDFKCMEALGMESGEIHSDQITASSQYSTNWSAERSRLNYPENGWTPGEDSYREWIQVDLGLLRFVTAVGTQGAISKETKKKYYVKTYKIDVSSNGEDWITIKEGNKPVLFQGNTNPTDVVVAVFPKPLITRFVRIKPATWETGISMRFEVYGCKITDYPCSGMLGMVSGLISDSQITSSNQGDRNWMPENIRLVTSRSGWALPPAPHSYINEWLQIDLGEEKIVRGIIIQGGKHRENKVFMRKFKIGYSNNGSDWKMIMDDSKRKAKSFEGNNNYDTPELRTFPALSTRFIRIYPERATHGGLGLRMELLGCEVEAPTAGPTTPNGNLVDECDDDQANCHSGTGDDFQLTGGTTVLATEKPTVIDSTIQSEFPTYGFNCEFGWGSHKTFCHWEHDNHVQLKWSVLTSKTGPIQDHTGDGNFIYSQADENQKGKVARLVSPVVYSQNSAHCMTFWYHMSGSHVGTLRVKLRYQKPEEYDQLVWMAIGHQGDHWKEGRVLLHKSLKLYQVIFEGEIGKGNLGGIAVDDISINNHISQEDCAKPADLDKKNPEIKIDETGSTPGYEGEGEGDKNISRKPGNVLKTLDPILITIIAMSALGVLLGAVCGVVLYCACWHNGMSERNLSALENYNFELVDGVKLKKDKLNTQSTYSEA
SENP7 block = SENP7 protease inhibitors, primary screen, biochemical, luminescence, uHTS; recombinant SENP7, Z-RLRGG-aminoluciferin luminescence, 40 min; 330,000 tested, 1.5% active; AID 434973, 2010; inhibition, % at 5 µM; Sentrin-specific protease 7 (Homo sapiens), Q9BQF6;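 active = inhibition above about 50% at the single test dose, limit read from the data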;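 note: plate controls were DMSO with enzyme for no effect and no enzyme buffer wells for full effect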
SENP8 block-2 = SENP8 protease inhibitors, primary screen, biochemical, luminescence; Sentrin-specific protease 8 (Homo sapiens), Q96LD8; purified SENP8, Z-RLRGG-aminoluciferin cleavage; inhibition, % at 10 µM; 330,000 tested, 1.2% active; AID 2540, 2010; in the data active = inhibition above about 50%
SENP8 confirm = SENP8 protease inhibitors, retest, confirmation, biochemical, luminescence, single concentration; shares compounds with SENP7 block; Recombinant SENP8, Z-RLRGG-aminoluciferin luminescence, 60 min; inhibition, % at 12.5 µM; 6,200 tested, 40% active; AID 488912, 2010;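 active = mean inhibition across replicates above about 50%, limit read from the data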
SENP6 conf = SENP6 protease inhibitors, confirmation, biochemical, luminescence, single concentration | shares compounds with SENP7 block | inhibition, % at 12.5 µM | AID 488915, 2010 | recombinant SENP6, Z-RLRGG-aminoluciferin luminescence | 6,200 tested, 58% active
SENP7 confirm = SENP7 protease inhibitors, retest, confirmation, biochemical, luminescence, single concentration; shares compounds with SENP7 block; recombinant SENP7, Z-RLRGG-aminoluciferin luminescence, 40 min; inhibition, % at 12.5 µM; 6,200 tested, 69% active; AID 488917, 2010
Casp3 select = caspase-3 protease inhibitors, confirmation, selectivity assay for SENP inhibitor project, biochemical, single concentration; inhibition, % at 12.5 µM; 6,200 tested, 60% active; shares compounds with SENP7 block; AID 488918, 2010; purified caspase-3, Z-DEVD-aminoluciferin luminescence, 60 min;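 active = mean inhibition above about 50%, limit read from the data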;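 note: plate controls were enzyme with DMSO for no effect and wells without caspase-3 for full effect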
SENP luc ctr = counter-screen for SENP inhibitors: luminescence interference; Pre-incubated SENP8/Z-RLRGG-aminoluciferin, luciferase luminescence interference; AID 488919; inhibition, % at 12.5 µM; 6,200 tested, 39% active; shares compounds with SENP7 block;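 active = mean inhibition above about 50% when retested at one dose, limit read from the data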;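 note: plate controls were DMSO wells with completed reaction for no effect and substrate without enzyme for full effect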
Numbers without * were called inactive; i = inactive; / = not tested or not shown.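 Rule for the calls, unless noted: active = mean inhibition above about 50% in the one-dose retest (limit read from the data); inactive = the rest.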

SMILES | SENP1 FRET inh | SENP8 block-1 | SENP6 block | NRP1-CendR mod | SENP7 block | SENP8 block-2 | SENP8 confirm | SENP6 conf | SENP7 confirm | Casp3 select | SENP luc ctr
Cc1ccc(-c2csc(NC(=O)c3ccc(Br)cc3)c2C(=O)O)cc1 | 3 | -168 | 71* | -26 | 11 | 86* | -8 | 87* | 74* | 76* | 29
Clc1ccc(Sc2cnc3ccccc3n2)cc1 | -4 | -4 | -5 | 9 | -7 | -22 | / | / | / | / | /
Oc1c(Br)cc(Cl)cc1C=Nc1ccc(N2CCOCC2)cc1 | -28 | -19 | -12 | -14 | -7 | 4 | / | / | / | / | /
CCCCC#Cc1ccc2c(c1)COc1c3ccccc3nn1-2 | -3 | -2 | 85* | -4 | 81* | 79* | 22 | 34 | 33 | 67* | 10
Cc1ccc(C(=O)c2sc3nsc(C)c3c2N)cc1 | -17 | 16 | 57* | -11 | 53* | 27 | 12 | 27 | 60* | 41 | 11
CC(=O)Nc1ccc(NC(=O)Oc2ccccc2)cc1 | 2 | -49 | -12 | -7 | 5 | -1 | / | / | / | / | /
COc1ccc(-c2c(C(=O)c3ccccc3)[nH]c(N)c2C(=O)NC2CC2)cc1OC | -10 | 8 | / | -10 | / | / | / | / | / | / | /
Cc1nc(C)c(C(=O)Nc2ncc([N+](=O)[O-])s2)o1 | -32 | 22 | 98* | -4 | 89* | 95* | 98* | 98* | 102* | 98* | 96*
Cc1nc2oc3ccc(Cl)cc3c(=O)c2cc1C(=O)O | -7 | -114 | 79* | -29 | 79* | 70* | 82* | 81* | 96* | 94* | 76*
CC(=O)Nc1ccc(N/C=C/C(=O)c2ccc(Cl)cc2)cc1 | -39 | -64 | -10 | -32 | -1 | 1 | / | / | / | / | /
COc1ccc(-c2nnc(NC(=O)c3c(OC)cccc3OC)s2)cc1 | 0 | -231 | 12 | -11 | -9 | -1 | / | / | / | / | /
CCCCN(C(=O)c1ccc(S(=O)(=O)N(C)c2ccccc2)cc1)c1c(N)n(CCC)c(=O)[nH]c1=O | -2 | 3 | / | -3 | / | / | / | / | / | / | /
CC(C)NC(=O)N(C)C[C@H]1Oc2ccc(NC(=O)NC3CCCCC3)cc2C(=O)N([C@H](C)CO)C[C@@H]1C | 1 | 16 | -14 | 3 | -8 | -11 | / | / | / | / | /
CCOc1ccc(/C=N/NC(=O)c2[nH]ncc2Br)c(O)c1 | -104 | -7 | 99* | 7 | 102* | 98* | 99* | 100* | 103* | 99* | 52*
O=C1c2ccccc2C(=O)C12OC2c1cccc2ccccc12 (configuration not stated) | 1 | 93* | 87* | 13 | 0 | 53* | 72* | 88* | 78* | 3 | 10
COc1ccc(/C=C/c2cc(C(=O)O)c3ccccc3n2)cc1 | -39 | -438 | -3 | 0 | 55* | 69* | -24 | -3 | 2 | -3 | 7
